Assays:
[1] = Calu3 lung tumor cell proliferation inhibition by the compound in vitro at a concentration of 0.6 uM.; type: functional, Homo sapiens
In short: (§1)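 Tumor cells grown in RPMI-1640 in 1% agar with 5% fetal bovine serum, exposed to the specified concentrations for 1 week. Viability was assessed against a control given distilled water in place of drug. 5-Fluorouracil served as the positive cytotoxic standard. Results are reported as concentration-dependent cell survival.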

[2] = Calu3 lung tumor cell proliferation inhibition by the compound in vitro at a concentration of 6.0 uM.; type: functional, Homo sapiens; in short: as §1
[3] = Calu3 lung tumor cell proliferation inhibition by the compound in vitro at a concentration of 60 uM.; type: functional, Homo sapiens; in short: as §1
COLO 320DM [4] = assay: COLO 320DM colon tumor cell proliferation inhibition by the compound in vitro at a concentration of 0.6 uM.; type: functional, Homo sapiens; in short: as §1
COLO 320DM [5] = assay: COLO 320DM colon tumor cell proliferation inhibition by the compound in vitro at a concentration of 6.0 uM.; type: functional, Homo sapiens; in short: as §1
COLO 320DM [6] = assay: COLO 320DM colon tumor cell proliferation inhibition by the compound in vitro at a concentration of 60 uM.; type: functional, Homo sapiens; in short: as §1
[7] = test system: Human immunodeficiency virus 1; assay: Inhibitory effect (100 uM) against HIV-1 in human peripheral blood monocyte cells(PBMC) (EC50 ->28.6 ug/mL); type: functional
[8] = test system: Human immunodeficiency virus 1; assay: Protection of MT-4 lymphocytes by the compound against HIV-1 infectivity in vitro at a concentration of 100 ug/mL (0.35 uM/mL); type: functional
In short: (§2)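 Virus (HIV-1 Molt IIIB, ~2 × 10^4 TCID50) preincubated with compound 1 h at 37 °C, 5% CO2. Then added to MT-4 cells (5 × 10^5 cells/well) and cultured at 37 °C. Trypan blue viability counts taken on days 4 and 7, triplicate at each concentration. Controls were infected and uninfected cells. Reported as % viable (surviving) MT-4 cells.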

[9] = test system: Human immunodeficiency virus 1; assay: Protection of MT-4 lymphocytes by the compound against HIV-1 infectivity in vitro at a concentration of 200 ug/mL (0.70 uM/mL); type: functional; in short: as §2
[10] = test system: Human immunodeficiency virus 1; assay: Protection of MT-4 lymphocytes by the compound against HIV-1 infectivity in vitro at a concentration of 400 ug/mL (1.4 uM/mL); type: functional; in short: as §2
[11] = test system: Human immunodeficiency virus 1; assay: Percent HIV-1 bound to H-9 cells at a concentration of 100(ug/mL).; type: functional
In short: (§3)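 HIV-1 Molt IIIB (50 μL) incubated overnight with compound at 100 μg/mL, then with uninfected H-9 cells 2 h at 37 °C. Washed; stained with HIV-positive human serum (1:100) then FITC anti-human IgG (1:10), 30 min at 4 °C each. Formaldehyde-fixed (0.5%) and analysed by flow cytometry for % virus bound and % binding inhibition.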

[12] = test system: Human immunodeficiency virus 1; assay: Inactivation of HIV-MN strain in MT-4 lymphocytes in vitro at a concentration of 100 ug/mL (0.35 uM/mL).; type: functional
In short: (§4)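 Compound (50 μL) was mixed with 50 μL of HIV-1 Molt IIIB or HIV-MN inoculum in RPMI 1640 for 1 h at room temperature. The mixture was added to 5 × 10^4 MT-4 cells and kept 7 days at 37 °C, 5% CO2. MTT (5.0 mg/mL) was added for 4 h, the reaction was stopped with 0.04 N HCl/2-propanol, and OD was read at 570 nm. % inactivation was calculated from OD relative to uninfected cells and untreated virus, mean of three.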

[13] = test system: Human immunodeficiency virus 1; assay: Inactivation of HIV-MN strain in MT-4 lymphocytes in vitro at a concentration of 200 ug/mL (0.70 uM/mL).; type: functional; in short: as §4
[14] = test system: Human immunodeficiency virus 1; assay: Inactivation of HIV-MN strain in MT-4 lymphocytes in vitro at a concentration of 400 ug/mL (1.40 uM/mL).; type: functional; in short: as §4
[15] = test system: Human immunodeficiency virus 1; assay: Inactivation of HIV-MoltIIIB strain in MT-4 lymphocytes in vitro at a concentration of 100 ug/mL (0.35 uM/mL).; type: functional; in short: as §4
[16] = test system: Human immunodeficiency virus 1; assay: Inactivation of HIV-MoltIIIB strain in MT-4 lymphocytes in vitro at a concentration of 200 ug/mL (0.70 uM/mL).; type: functional; in short: as §4
[17] = test system: Human immunodeficiency virus 1; assay: Inactivation of HIV-MoltIIIB strain in MT-4 lymphocytes in vitro at a concentration of 400 ug/mL (1.4 uM/mL).; type: functional; in short: as §4
[18] = test system: Human immunodeficiency virus 1; assay: Percent inhibition of HIV-1 binding to H-9 cells at a concentration of 100(ug/mL).; type: functional; in short: as §3
[19] = test system: Human immunodeficiency virus 1; assay: Inhibitory effect against HIV-1 induced cytopathic effects(HIV-1 neutralization) in MT-4 lymphocytes at a concentration of 100 ug/mL (0.3500 uM/mL).; type: functional
In short: (§5)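 HIV-1 Molt IIIB (~2 × 10^4 TCID50 in 100 μL) preincubated 1 h at 37 °C with a single compound dose, then added to MT-4 cells (5 × 10^5 cells/well, 1 mL). Cultured at 37 °C, 5% CO2. Viable cells counted by trypan blue exclusion on days 4 and 7. Triplicates; % viable cells. Controls: infected cells (positive), uninfected cells (negative).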

MT4 [20] = assay: Cytotoxic effect in cultured MT-4 lymphocytes at a concentration of 100 ug/mL (0.3500 uM/mL).; type: functional, Homo sapiens
In short: (§6)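 MT-4 cells at 5 × 10^4 cells/well, 1 mL total, cultured with compound diluted in RPMI 1640 with 10% FBS, 10 mM HEPES, penicillin/streptomycin and 2 mM glutamine, at 37 °C under 5% CO2. Viability was scored by trypan blue exclusion on days 4 and 7, in triplicate, as % viable cells.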

MCF7 [21] = assay: […] breast tumor cell proliferation inhibition by the compound in vitro at a concentration of 0.6 uM.; type: functional, Homo sapiens
In short: (§7)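 Breast tumor cells treated with specified compound concentrations in RPMI-1640 in 1% agar with 5% FBS for 1 week. Viability compared with a control given distilled water in place of drug; 5-fluorouracil as standard cytotoxic drug. Reported as concentration-dependent cell survival.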

MCF7 [22] = assay: […] breast tumor cell proliferation inhibition by the compound in vitro at a concentration of 6.0 uM.; type: functional, Homo sapiens; in short: as §7
MCF7 [23] = assay: […] breast tumor cell proliferation inhibition by the compound in vitro at a concentration of 60 uM.; type: functional, Homo sapiens; in short: as §7
MT4 [24] = assay: Cytotoxic effect in cultured MT-4 lymphocytes at a concentration of 10 ug/mL (0.0350 uM/mL).; type: functional, Homo sapiens; in short: as §6
MT4 [25] = assay: Cytotoxic effect in cultured MT-4 lymphocytes at a concentration of 2 ug/mL (0.0070 uM/mL).; type: functional, Homo sapiens; in short: as §6
[26] = Calu3 lung tumor cell proliferation inhibition by the compound in vitro at a concentration of 0.015 uM.; type: functional, Homo sapiens; in short: as §1
[27] = Calu3 lung tumor cell proliferation inhibition by the compound in vitro at a concentration of 0.15 uM.; type: functional, Homo sapiens; in short: as §1
[28] = Calu3 lung tumor cell proliferation inhibition by the compound in vitro at a concentration of 1.5 uM.; type: functional, Homo sapiens; in short: as §1
COLO 320DM [29] = assay: COLO 320DM colon tumor cell proliferation inhibition by the compound in vitro at a concentration of 1.5 uM.; type: functional, Homo sapiens; in short: as §1
COLO 320DM [30] = assay: COLO 320DM colon tumor cell proliferation inhibition by the compound in vitro at a concentration of 0.015 uM.; type: functional, Homo sapiens; in short: as §1
COLO 320DM [31] = assay: COLO 320DM colon tumor cell proliferation inhibition by the compound in vitro at a concentration of 0.15 uM.; type: functional, Homo sapiens; in short: as §1
[32] = test system: Human immunodeficiency virus 1; assay: Inhibitory effect against HIV-1 in human peripheral blood monocyte cells(PBMC) (EC50-22.6 ug/mL); type: functional, organism-based
[33] = test system: Human immunodeficiency virus 1; assay: Inhibitory effect against HIV-1 induced cytopathic effects(HIV-1 neutralization) in MT-4 lymphocytes at a concentration of 10 ug/mL (0.0375 uM/mL).; type: functional; in short: as §5
MT4 [34] = assay: Cytotoxic effect in cultured MT-4 lymphocytes at a concentration of 100 ug/mL (0.3750 uM/mL).; type: functional, Homo sapiens; in short: as §6
MCF7 [35] = assay: […] breast tumor cell proliferation inhibition by the compound in vitro at a concentration of 0.015 uM.; type: functional, Homo sapiens; in short: as §7
MCF7 [36] = assay: […] breast tumor cell proliferation inhibition by the compound in vitro at a concentration of 0.15 uM.; type: functional, Homo sapiens; in short: as §7
MCF7 [37] = assay: […] breast tumor cell proliferation inhibition by the compound in vitro at a concentration of 1.5 uM.; type: functional, Homo sapiens; in short: as §7
MT4 [38] = assay: Cytotoxic effect in cultured MT-4 lymphocytes at a concentration of 2 ug/mL (0.0076 uM/mL).; type: functional, Homo sapiens; in short: as §6
MT4 [39] = assay: Cytotoxic effect in cultured MT-4 lymphocytes at a concentration of 10 ug/mL (0.0375 uM/mL).; type: functional, Homo sapiens; in short: as §6
[40] = test system: Human immunodeficiency virus 1; assay: Inhibitory effect against HIV-1 in human peripheral blood monocyte cells(PBMC) (EC50 ->7.44 ug/mL); type: functional, organism-based

O=C([O-])CSc1ccc2nc3ccccc3c(O)c2c1.[Na+]
Viability [1]: 113%
Viability [2]: 48%
Viability [3]: 0%
Viability (COLO 320DM [4]): 110%
Viability (COLO 320DM [5]): 41%
Viability (COLO 320DM [6]): 0%
Inhibition [7]: 31%
Survival [8]: 72.7%
Survival [9]: 81.4%
Survival [10]: 84.2%
Bound [11]: 22.4%
Inactivation [12]: 13.1%
Inactivation [13]: 40.5%
Inactivation [14]: 25%
Inactivation [15]: 21%
Inactivation [16]: 100%
Inactivation [17]: 74.3%
Inhibition [18]: 32.7%
Viability [19]: 70.9%
Viability (MT4 [20]): 92.6%
Viability (MCF7 [21]): 85%
Viability (MCF7 [22]): 19%
Viability (MCF7 [23]): 0%
Viability (MT4 [24]): 93.3%
Viability (MT4 [25]): 96.7%

Cc1nc2cc3nc4ccccc4c(O)c3cc2s1.Cl
Viability [26]: 98%
Viability [27]: 36%
Viability [28]: 0%
Viability (COLO 320DM [29]): 0%
Viability (COLO 320DM [30]): 117%
Viability (COLO 320DM [31]): 49%
EC50 [32]: 84.6 µM
Viability [33]: 19.4%
Viability (MT4 [34]): 74.3%
Viability (MCF7 [35]): 91%
Viability (MCF7 [36]): 38%
Viability (MCF7 [37]): 0%
Viability (MT4 [38]): 91.9%
Viability (MT4 [39]): 87.2%

Cc1nc2cc(Nc3ccccc3C(=O)[O-])ccc2s1.[Na+]
EC50 [40]: 26 µM
Viability [19]: 18.2%
Viability (MT4 [20]): 93.3%
Viability (MT4 [24]): 92.6%
Viability (MT4 [25]): 87.5%
